Common to all, as to assay type: ADME, organism-based
A short description of data set [1]: AUC(0 to 12 hrs) in healthy human at […], po BID for 4 days. The settings on record: plasma. More on the design: time < 12 hr, route oral. An outline of the steps: (§1)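 Healthy male and female subjects given raltegravir 400 mg orally every 12 h for 4 days. A light meal was taken 2 h before the day 4 morning dose. Plasma sampled 0–12 h after that dose and assayed by HPLC-MS/MS (LLOQ 2 ng/ml). AUC0-12 by linear-up/log-down trapezoidal rule. Cmax, Tmax and nominal 12 h C12 read from the data.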

The nature of data set [2]: AUC (0 to infinity) in healthy human at […], po administered as single dose. Also on record: time infinity, route oral. The settings on record: plasma. The procedure, abridged: (§2)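 Healthy male and female subjects (n=9), fasted 8 h before and 4 h after a single oral 400 mg raltegravir dose. Plasma sampled 0–48 h postdose and measured by liquid-liquid extraction then reverse-phase HPLC-MS/MS (LLOQ 2 ng/ml). AUC0-∞ from a biexponential fit plus linear/log trapezoidal rule. Cmax and Tmax read from the data. C12 taken at the nominal 12 h sample.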

Data set [3] is described as follows: Cmin in healthy human at […], po BID for 14 days after 12 hrs in presence of […], po rifampin. The conditions noted are these: in vivo, read-out: Cmin. An outline of the steps:
(§3)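 Same subjects given raltegravir 800 mg orally every 12 h plus rifampin 600 mg orally once daily for 14 days. A light meal was taken 2 h before the day 14 morning dose. Plasma sampled 0–12 h postdose and assayed by HPLC-MS/MS. AUC0-12 by linear-up/log-down trapezoidal rule. Cmax, Tmax and C12 read directly.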

A short description of data set [4]: Tmax in healthy human at […], po BID for 14 days in presence of […], po rifampin. The conditions noted are these: in vivo. An outline of the steps:
as §3

A short description of data set [5]: Terminal half life in healthy human at […], po administered as single dose in presence of […], po rifampin. The settings on record: in vivo, read-out: beta t1/2 (converted). An outline of the steps:
(§4)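 Study 1: open-label two-period fixed-sequence design in healthy adults (nine completed). A single 400 mg oral dose was given fasted (8 h before, 4 h after), then after at least 4 days washout, 600 mg rifampin orally once daily for 15 days, with 400 mg raltegravir given on day 14. Plasma sampled 0–48 h; LC-MS/MS (LLOQ 2 ng/ml). Biexponential fit weighted 1/(predicted concentration)²; t1/2 = ln(2)/α or β.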

Data set [6] is described as follows: Cmin in healthy human at […], po administered as single dose after 12 hrs. More on the design: route oral. The settings on record: in vivo, read-out: Cmin. The procedure, abridged: as §2
Data set [7] is described as follows: Cmin in healthy human at […], po BID for 4 days after 12 hrs. The settings on record: in vivo, read-out: Cmin. Also on record: route oral. An outline of the steps: as §1
Data set [8] is described as follows: Cmax in healthy human at […], po administered as single dose. More on the design: route oral. The conditions noted are these: in vivo. The procedure, abridged:
as §2

Data set [9] is described as follows: Cmin in healthy human at […], po administered as single dose after 12 hrs in presence of […], po rifampin. The conditions noted are these: in vivo, read-out: Cmin. An outline of the steps:
(§5)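 Same subjects after a washout of at least 4 days, given rifampin 600 mg orally once daily for 15 days. On day 14, a single fasted oral 400 mg raltegravir dose was given with rifampin. Plasma sampled 0–48 h postdose and assayed by HPLC-MS/MS. AUC0-∞ by biexponential fit plus trapezoidal rule. Cmax, Tmax and nominal 12 h C12 read directly.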

The nature of data set [10]: Primary phase half life in healthy human at […], po administered as single dose in presence of […], po rifampin. The settings on record: in vivo. An outline of the steps:
as §4

The nature of data set [11]: Cmax in healthy human at […], po administered as single dose in presence of […], po rifampin. Also on record: route oral. The conditions noted are these: in vivo. The procedure, abridged: as §5
Data set [12] is described as follows: Tmax in healthy human at […], po administered as single dose in presence of […], po rifampin. The conditions noted are these: in vivo. The procedure, abridged: as §5
A short description of data set [13]: Primary phase half life in healthy human at […], po administered as single dose. The conditions noted are these: in vivo. More on the design: route oral. The procedure, abridged: as §4
Data set [14] in a line: AUC (0 to infinity) in healthy human at […], po administered as single dose in presence of […], po rifampin. More on the design: route oral, time infinity. The conditions noted are these: plasma. An outline of the steps:
as §5

Data set [15] in a line: Cmax in healthy human at […], po BID for 14 days in presence of […], po rifampin. More on the design: route oral. The settings on record: in vivo. The procedure, abridged:
as §3

Data set [16] in a line: AUC(0 to 12 hrs) in healthy human at […], po BID for 14 days in presence of […], po rifampin. More on the design: time < 12 hr, route oral. The conditions noted are these: plasma. The procedure, abridged:
as §3

A short description of data set [17]: Terminal half life in healthy human at […], po administered as single dose. More on the design: route oral. The conditions noted are these: in vivo, read-out: beta t1/2 (converted). An outline of the steps:
as §4

In general, AUC refers to concentration integrated over time. As a reminder, the AUC(0-inf) is total exposure, with the tail of the curve extrapolated. For orientation: Tmax means the time at which the peak concentration occurs. By Cmax is commonly meant the highest concentration seen after dosing.

Consider `Cc1nnc(C(=O)NC(C)(C)c2nc(C(=O)NCc3ccc(F)cc3)c(O)c(=O)n2C)o1` [RALTEGRAVIR], for which the AUC at 12 h in data set [1] worked out at 4.61 µM·h; in [16] it was 5.85 µM·h. For the same molecule, the AUC(0-inf) in data set [2] was determined as 27.6 µM·h; in data set [14] it was 16.5 µM·h. Further, the concentration at 12 h was found to be 43.5 nM in [3], 92.1 nM in data set [6], 92.5 nM in [7] and 36.3 nM in data set [9]. Also, the Tmax came out at 1.75 h in data set [4] and 3 h in data set [12]. The half-life in [5] was 9.6 h; in data set [10], 0.93 h; in [13], 1.07 h; in [17], 8.5 h. For the same molecule, the values for the Cmax in data set [8], in data set [11] and in data set [15] were 8610 nM, 5340 nM and 1950 nM, respectively.

The values are drawn from ChEMBL document CHEMBL1649522, “Effect of rifampin, a potent inducer of drug-metabolizing enzymes, on the pharmacokinetics of raltegravir” (Antimicrob Agents Chemother, 2009).
